This note sets out measurements from ChEMBL document CHEMBL1121890, “Synthesis and antimetastatic properties of steroeoisomeric trycylic bis(dioxopiperazine) analogues in a B16 melanoma model” (1981).

Several values for one entry are separate records, joined by “and”; a condition that tells them apart may be missing. Equal values may be shown once.

What all share (type): functional, Mus musculus
Assay [1] has as its system B16-F10. The assay can be described thus: Effect of 100 uM on B16-F10 melanoma cells (experiment 2). Put shortly:
(§1)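 B16-F10 cells, cultured in vitro for no more than 10 passages, were exposed for 24 h to drug made up as a 1000 μM Me₂SO stock and diluted in medium. Controls were Me₂SO or saline. Cells were scraped, washed and set at 5 × 10⁵/mL in Hanks BSS, and 0.2 mL was given iv by tail vein to male C57Bl/6J mice aged 6–8 weeks. Black lung nodules were counted at 14 days, mean ± SD, ANOVA/Newman–Keuls.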

The subject of assay [2] is B16-F10. The assay can be described thus: Effect of 20 uM on B16-F10 melanoma cells (experiment 2). Put shortly:
as §1

The test system of assay [3] is B16-F10. The experiment in a line: Effect of 2 uM on B16-F10 melanoma cells (experiment 2). In outline: as §1
Assay [4] concerns B16-F10. The experiment in a line: Effect of 100 uM on B16-F10 melanoma cells (experiment 1). Put shortly:
as §1

Assay [5] deals with B16-F10. The experiment in a line: Effect of 2 uM on B16-F10 melanoma cells (experiment 1). Put shortly:
as §1

The subject of assay [6] is B16-F10. The experiment in a line: Effect of 20 uM on B16-F10 melanoma cells (experiment 1). In outline: as §1

Turning to `O=C1CN2CCN3CC(=O)NC(=O)[C@H]3C2C(=O)N1` (some centres not stated), the figures for the “Mean no. of lung colonies” value in assay [1], in assay [2] and in assay [3] were 118.9, 96.1 and 52.1, respectively.
Take `O=C1CN2CCN3CC(=O)NC(=O)[C@@H]3C2C(=O)N1` (some centres not stated): the “Mean no. of lung colonies” value is 65.7 in assay [4]; 29.1 in assay [5]; 23.3 in assay [6]; 50.1 and 50.2 in assay [2]; 39.1 in assay [3].
Turning to `CCOC(=O)CN1CCN(CC(=O)OCC)[C@H]2C(=O)NC(=O)[C@H]21`, the “Mean no. of lung colonies” value in assay [4] came out at 142.5; in assay [5], 159.7; in assay [6] it was 160.7.
Turning to `CCOC(=O)COC(=O)[C@H]1[C@@H](C(N)=O)N(CC(=O)OCC)CCN1CC(=O)OCC`, the “Mean no. of lung colonies” value in assay [4] was 37.1; in assay [5], 33.2; in assay [6], 43.4.
With `COC(=O)CN1CCN2CC(=O)NC(=O)[C@@H]2[C@@H]1C(N)=O`, the results for the “Mean no. of lung colonies” value in assay [1], in assay [2] and in assay [3] were 56.7, 101.3 and 86.2, respectively.
